NPY2 pot ag: potentiates or activates human NPY-Y2 receptor. 220,000 compounds, 0.45% hits. P49146. activation, % at 3.6 µM. cells expressing NPY-Y2, potentiator/agonist read-out; in the data active means activation above about 27%;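 further: cells stimulated with NPY near EC25 plus isoproterenol at EC100; 0% = vehicle plus submaximal agonist and 100% = vehicle plus saturating agonist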
S1P4 ag: human S1P4 receptor agonism; S1P4-expressing cell line, agonist reporter assay; activation, % at 4.98 µM; 220,000 compounds, 0.35% hits; AID 1509; in the data active means activation above about 11%;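 further: 0% = DMSO vehicle and 100% = reference agonist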
S1P4 antag: antagonists of human S1P4 receptor; S1P4-expressing cells, antagonist mode, reporter read-out; inhibition, % at 4.98 µM; 220,000 compounds, 0.26% hits; AID 1510; in the data active means inhibition above about 29%;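 further: 0% = wells stimulated with agonist and 100% = vehicle wells without agonist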
NPY-Y1 PAM-ag: human NPY-Y1 potentiation or agonism, primary screen | activation, % at 3.6 µM | 220,000 compounds, 0.37% hits | NPY-Y1 expressing cells, potentiator/agonist activation | P25929; in the data active means activation above about 33%, passing the limit was not always enough;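 further: cells stimulated with NPY at EC10 then isoproterenol at EC100; 0% = low agonist plus stimulus and 100% = saturating agonist plus stimulus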
Target sequence (P25929 whole entry, looked up): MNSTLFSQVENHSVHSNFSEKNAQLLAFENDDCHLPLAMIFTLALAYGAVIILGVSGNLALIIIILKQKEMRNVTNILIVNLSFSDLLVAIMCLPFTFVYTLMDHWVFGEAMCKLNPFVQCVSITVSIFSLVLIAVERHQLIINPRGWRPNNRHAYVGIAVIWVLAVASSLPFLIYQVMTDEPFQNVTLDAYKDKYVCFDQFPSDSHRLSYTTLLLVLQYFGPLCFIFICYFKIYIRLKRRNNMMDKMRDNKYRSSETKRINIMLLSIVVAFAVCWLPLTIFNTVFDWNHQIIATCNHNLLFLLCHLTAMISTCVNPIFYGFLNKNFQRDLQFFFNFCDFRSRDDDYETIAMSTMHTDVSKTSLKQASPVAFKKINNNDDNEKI
NPY-Y1 antag: NPY-Y1 (human) receptor antagonism; AID 1040; P25929; HEK293-CNG Y1 cells, membrane potential fluorescence; NPY at EC95, then isoproterenol; inhibition, % at 3.6 µM; 200,000 compounds, 1% hits;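 active means inhibition above the campaign mean inhibition of all tested compounds plus 3 SD, cut at about 20% in these data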;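 further: 0% = DMSO wells given NPY plus isoproterenol and 100% = isoproterenol alone without NPY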
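Assay system: HEK293 Y1/CNG channel cell line; Doses: single compound dose of 3.6 µM, 0.4% DMSO; Timing: dye 3 h, compound 60 min room temperature, stimulation 45 min; Technique: Membrane-potential fluorescent dye readout; Measure: % inhibition of NPY effect.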
NPY Y2 blocker: antagonists of human neuropeptide Y receptor Y2; 140,000 compounds, 0.99% hits; P49146; inhibition, % at 2.7 µM; AID 793; NPY-Y2 expressing cells, antagonist mode; in the data active means inhibition above about 17%;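 further: 0% = vehicle with agonist challenge and 100% = reference antagonist with challenge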
NPY-Y2 pot conf: confirmation of human NPY-Y2 receptor potentiators or agonists. shares compounds with NPY2 pot ag. cell-based NPY-Y2 potentiator/agonist assay. activation, % at 3.6 µM. 450 compounds, 20% hits. AID 1539; in the data active means activation above about 33%
NPY-Y1 potentiator: potentiates or activates NPY-Y1, counter-screen for NPY-Y2 hits | shares compounds with NPY2 pot ag | Y1 HEK293-CNG cells, membrane potential fluorescence | activation, % at 3.6 µM | 450 compounds, 20% hits; in the data active means activation above about 45%;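 further: cells stimulated with submaximal NPY then isoproterenol with phosphodiesterase inhibitor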
NPY-Y1 agonist 2: human NPY-Y1 agonism as NPY-Y2 potentiator counter-screen | shares compounds with NPY2 pot ag | HEK293 Y1-CNGC, membrane potential fluorescence | activation, % at 3.6 µM | 450 compounds, 37% hits | AID 1702;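 active means activation above the mean of DMSO-only control wells plus 3 SD, cut at about 18% in these data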;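 further: cells stimulated with 1 µM isoproterenol plus the PDE inhibitor Ro 20-1724; 0% = isoproterenol with DMSO and no NPY and 100% = 40 nM NPY; Y1 agonists lower the membrane potential dye signal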
CNGC inh: cyclic nucleotide gated channel inhibition as counter-screen. shares compounds with NPY2 pot ag. HEK293-CNG parental, isoproterenol cAMP, membrane potential fluorescence. inhibition, % at 3.6 µM. 450 compounds, 32% hits. AID 1703;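 active means inhibition above the control-well mean plus 3 SD of those wells, cut at about 22% in these data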;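 further: 0% = DMSO with isoproterenol and 100% = DMSO without isoproterenol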
NPY-Y2 ag 2: NPY-Y2 agonism, counter-screen for Y2 potentiators; shares compounds with NPY2 pot ag; HEK293 Y2/CNGC cells, membrane potential fluorescence, agonist mode; activation, % at 3.6 µM; 450 compounds, 56% hits;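 active means activation above the mean of solvent-only control wells plus 3 SD, cut at about 10% in these data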;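 further: cells stimulated by isoproterenol with no NPY added so direct agonism is tested; 0% = DMSO with isoproterenol alone and 100% = NPY at EC100 plus isoproterenol; agonism lowers probe fluorescence through less cAMP and CNG channel opening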
Numbers without * were called inactive; nt = no result given. Shown are actives, neighbours in structure and some others; about 2.4% of the full set was active somewhere.

SMILES	NPY2 pot ag	S1P4 ag	S1P4 antag	NPY-Y1 PAM-ag	NPY-Y1 antag	NPY Y2 blocker	NPY-Y2 pot conf	NPY-Y1 potentiator	NPY-Y1 agonist 2	CNGC inh	NPY-Y2 ag 2
O=C(COC(=O)c1cc(=O)[nH]c(=O)[nH]1)NCc1ccccc1	-11	-2	9	-14	-1	4	nt	nt	nt	nt	nt
CS(=O)(=O)N1CCc2cc(-c3csc(NC(=O)Cc4cccs4)n3)ccc21	36*	0	-6	-7	-10	4	-9	-27	-29	-12	-14
O=C(COC(=O)CCc1nc2ccccc2c(=O)[nH]1)NCc1ccc(F)cc1	102*	0	2	-17	nt	nt	-3	-4	-13	-2	-6
CS(=O)(=O)N(CC(O)CON=C1c2ccccc2-c2ccccc21)c1ccc(F)cc1 (centres undefined)	1	0	-3	3	2	-1	nt	nt	nt	nt	nt
COc1ccc(-c2[nH]ncc2CN2CCC(N3CCSCC3)CC2)c(F)c1	6	1	-15	2	2	nt	nt	nt	nt	nt	nt
O=C(c1cc2sccc2n1Cc1ccccc1)N1CCCc2ccccc21	-12	-2	-3	-31	13	1	nt	nt	nt	nt	nt
Cc1nn(Cc2ccccc2Cl)c(C)c1C(=O)N1CCN(c2ccccc2)CC1	116*	-1	-5	7	12	6	1	-3	-3	-5	6
CCOc1ccc(OCCn2nnc3ccccc3c2=O)cc1	-14	3	-1	-15	6	nt	nt	nt	nt	nt	nt
O=C(Cc1ccc(Cl)cc1)Nc1cccc(S(=O)(=O)Nc2ccccc2F)c1	38*	-1	-18	38	-8	-4	14	22	13	16	20*
O=[N+]([O-])c1cc([N+](=O)[O-])c2c(=Nc3ccccc3)n(-c3ccccc3)n(O)c2c1	46*	2	5	28	-1	nt	47*	52*	47*	34*	65*
O=C(Nc1ccc(S(=O)(=O)Nc2nccs2)cc1)c1cc(-c2ccccc2Cl)nc2ccccc12	34*	0	-2	10	-2	5	14	17	6	8	10
COc1ccc2[nH]cc(CC(=O)O)c2c1	1	-6	-2	-6	2	1	nt	nt	nt	nt	nt
CNC(=O)COC(=O)c1ccc(Cl)c(S(N)(=O)=O)c1	-11	0	16	-15	nt	nt	nt	nt	nt	nt	nt
CCN1CCN(c2cc(C)c3cc(NC(=O)c4cccc(OC)c4)ccc3n2)CC1	-16	3	9	3	nt	nt	nt	nt	nt	nt	nt
COc1ccc(-c2ccc(SCC(=O)c3ccccc3)nn2)cc1OC	-16	2	-14	3	6	nt	nt	nt	nt	nt	nt
COc1ccc(NS(=O)(=O)c2ccc(OC)c(N(C)S(=O)(=O)c3ccc(Cl)cc3)c2)cc1	35*	2	-17	-10	4	3	-2	-31	-22	-9	-3
NS(=O)(=O)c1ccc(CCNC(=O)CSc2nnc3ccccn23)cc1	9	-1	-17	-14	-5	nt	nt	nt	nt	nt	nt
CCC(=O)c1ccc(OC(C)C(=O)NC2(C#N)CCCCC2)cc1 (centres undefined)	15	1	4	19	6	nt	nt	nt	nt	nt	nt
Cc1cccc(COCC(CC(C)C)N2CCN(C(=O)c3ccc(C(F)(F)F)cc3)CCC2=O)c1 (centres undefined)	-4	0	18	-23	13	14	nt	nt	nt	nt	nt
O=C1/C(=C\c2ccc(O)c(O)c2)C(c2ccccc2)=NN1c1ccccc1	26*	0	28	21	-5	nt	10	8	-1	8	7
CCn1c(=O)[nH]c(=O)c2c(N)c(C(=O)c3cc(F)ccc3F)sc21	-23	2	-7	12	nt	nt	nt	nt	nt	nt	nt
O=C(Nc1ccccc1N1CCOCC1)c1ccc2nc[nH]c2c1	41*	2	-8	21	-13	nt	-7	4	1	7	8
Fc1nc(F)c(F)c(NCCCNc2c(F)c(F)nc(F)c2F)c1F	28*	0	10	34	-7	nt	19	24	25*	23*	32*
CCCOC(=O)NC(CC)COC(=O)Nc1cccc(C)c1C (centres undefined)	33*	-2	-12	12	4	4	-5	-1	-2	-4	5
O=C(NCCCn1ccnc1)Nc1ccc(Cl)c(Cl)c1	1	0	8	-18	3	1	nt	nt	nt	nt	nt
SMILES	NPY2 pot ag	S1P4 ag	S1P4 antag	NPY-Y1 PAM-ag	NPY-Y1 antag	NPY Y2 blocker	NPY-Y2 pot conf	NPY-Y1 potentiator	NPY-Y1 agonist 2	CNGC inh	NPY-Y2 ag 2
COc1ccc(Cn2cnc3c(NS(C)(=O)=O)c(C)c(C)cc32)cc1	35*	1	-22	19	2	6	13	28	13	22	21*
Cc1cc(N)n2ncc(-c3ccc(Cl)cc3)c2n1	37*	0	3	48	-14	-6	32	52*	40*	39*	44*
CC(=O)Nc1ccc(S(=O)(=O)NCCSCc2c(Cl)cccc2Cl)cc1	36*	-1	-2	3	-3	0	-1	-4	-11	-4	-3
c1ccc(CSc2nc3ncncc3[nH]2)cc1	48*	1	-1	-8	nt	nt	2	-4	-1	7	19*
CCN(CC)c1ccc(NC(=O)/C=C\c2ccccc2Cl)cc1	31*	-6	1	41	-6	-1	17	26	25*	27*	27*
COCCN=c1scc(-c2cc(OC)ccc2OC)n1/N=C/c1c[nH]c2ccccc12	33*	0	17	43	-13	-3	33*	49*	46*	37*	36*
CCn1c(COc2cccc3cccnc23)nnc1SC(F)F	-12	0	0	-9	0	nt	nt	nt	nt	nt	nt
CC(=O)NCCCc1c[nH]c2ccc(Cl)cc12	-8	2	-17	-11	4	4	nt	nt	nt	nt	nt
CCn1c(=N)n(CC(O)c2ccccc2)c2ccccc21 (centres undefined)	3	0	3	-25	0	3	nt	nt	nt	nt	nt
Cc1cc2c(C)ccc(C)c2nc1SCC(=O)c1cccs1	-17	1	-9	-15	9	9	nt	nt	nt	nt	nt
Clc1nc(CN2CCOCC2)nc2sc3c(c12)CCC3	-5	1	3	-17	-4	nt	nt	nt	nt	nt	nt
